Assay results: ChEMBL document CHEMBL4257580, “Tanshinone-IIA-Based Analogues of Imidazole Alkaloid Act as Potent Inhibitors To Block Breast Cancer Invasion and Metastasis in Vivo” (J Med Chem, 2018)
pIC50: −log10 of the molar value. Active and inactive are the calls of the source. No cut-off for these calls is given here.

Assays:
MDA-MB-231 [1] = assay: Antiproliferative activity against human MDA-MB-231 cells after 72 hrs by MTT assay; format: functional, cell-based
In short: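 MDA-MB-231 cells grown in DMEM with 10% FBS and penicillin/streptomycin at 37 °C under 5% CO2. Seeded at 5×10^3 cells/well for 24 h, then exposed to compound across a concentration range for 72 h. MTT (5 mg/mL in PBS) added for 5 h, formazan dissolved in DMSO, absorbance read at 570 nm. Three repeats.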

HepG2 = assay: Antiproliferative activity against human HepG2 cells after 72 hrs by MTT assay; format: functional, cell-based; conditions: HepG2, 72 h
In short: (§1)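 A549, HeLa, HepG2 and normal liver L02 cells kept in DMEM with 10% FBS at 37 °C under 5% CO2. Plated at 5×10^3 cells/well for 24 h, then treated with graded concentrations for 72 h. Viability measured by MTT reduction (5 h), formazan dissolved in DMSO and read at 570 nm. Three repeats.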

HeLa = assay: Antiproliferative activity against human HeLa cells after 72 hrs by MTT assay; format: functional, cell-based; in short: as §1
A549 = assay: Antiproliferative activity against human A549 cells after 72 hrs by MTT assay; format: functional, cell-based; conditions: A549, 72 h; in short: as §1
L02 = assay: Antiproliferative activity against human L02 cells after 72 hrs by MTT assay; format: cell-based; conditions: L02, 72 h; in short: as §1
MDA-MB-231 [2] = assay: Antimigratory activity in human MDA-MB-231 cells at 3 uM up to 72 hrs by wound healing assay relative to control; format: functional
In short: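 Scratch assay: 1×10^5 cells/well grown to more than 80% confluence and wounded with a pipette tip. Cells then incubated with 0, 3 or 6 μM in serum-free DMEM for 72 h. The same field was imaged repeatedly over 3 days. Migration rate is wound filling, averaged over 10 fields; three independent experiments, mean ± SD.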

MDA-MB-231 [3] = assay: Antiangiogenesis activity in human MDA-MB-231 cells xenografted in fil1:EGFP transgenic zebrafish sub-intestinal vessels assessed as inhibition of cell migration at 5 uM measured every 24 hrs for 96 hrs by fluorescence microscopy; format: functional, cell-based
In short: (§2)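 Tg(fli1:EGFP) embryos at 48 hpf injected with 10–50 nL of DiI-labelled cells (~10^7 cells/mL in serum-free DMEM) into the perivitelline space near the subintestinal vessels. Ten embryos per well kept in 2 mL aquaculture water with 0 or 5 μM for 96 h. Imaged every 24 h by fluorescence microscopy; tumour area and trunk/tail fluorescence quantified, n=10/group, three experiments.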

MDA-MB-231 [4] = assay: Antitumor activity in human MDA-MB-231 cells xenografted in fil1:EGFP transgenic zebrafish sub-intestinal vessels assessed as reduction in tumor area at 5 uM measured every 24 hrs for 96 hrs by fluorescence microscopy; format: functional, cell-based; in short: as §2
MDA-MB-231 [5] = assay: Antimetastasis activity in human MDA-MB-231 cells assessed reduction in FAK protein expression at 5 to 15 uM after 72 hrs by Western blot analysis; format: functional, cell-based
In short: (§3)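 Cells treated with 0, 5, 10 or 15 μM for 72 h. Lysates quantified by BCA, equal protein resolved on 10% tricine SDS-PAGE and transferred to nitrocellulose. Membranes blocked in 5% milk/TBST, then primary antibodies 1:1000 overnight at 4 °C and HRP secondary 1:2000 for 1 h at room temperature. Three independent experiments.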

MDA-MB-231 [6] = assay: Antimetastasis activity in human MDA-MB-231 cells assessed upregulation of GSKbeta protein expression at 5 to 15 uM after 72 hrs by Western blot analysis; format: functional, cell-based; in short: as §3
MDA-MB-231 [7] = assay: Cell cycle arrest in human MDA-MB-231 cells assessed as accumulation at S phase at 5 uM after 72 hrs by propidium iodide staining based flow cytometry (reference value: 42.60%); format: functional
MDA-MB-231 [8] = assay: Cell cycle arrest in human MDA-MB-231 cells assessed as accumulation at G1 phase at 15 uM after 72 hrs by propidium iodide staining based flow cytometry (reference value: 49.40%); format: functional
MDA-MB-231 [9] = assay: Induction of apoptosis in human MDA-MB-231 cells assessed as early apoptotic cells at 5 uM after 72 hrs by annexin-V/propidium iodide double staining based flow cytometry (reference value: 0.02%); format: functional
MDA-MB-231 [10] = assay: Induction of apoptosis in human MDA-MB-231 cells assessed as early apoptotic cells at 10 uM after 72 hrs by annexin-V/propidium iodide double staining based flow cytometry (reference value: 0.02%); format: functional
MDA-MB-231 [11] = assay: Induction of apoptosis in human MDA-MB-231 cells assessed as early apoptotic cells at 15 uM after 72 hrs by annexin-V/propidium iodide double staining based flow cytometry (reference value: 0.02%); format: functional
MDA-MB-231 [12] = assay: Induction of apoptosis in human MDA-MB-231 cells assessed as late apoptotic cells at 15 uM after 72 hrs by annexin-V/propidium iodide double staining based flow cytometry (reference value: 0.12%); format: functional
MDA-MB-231 [13] = assay: Cell cycle arrest in human MDA-MB-231 cells assessed as up-regulation of p21 expression at 5 to 15 uM after 72 hrs by Western blot analysis; format: functional, cell-based; in short: as §3
MDA-MB-231 [14] = assay: Cell cycle arrest in human MDA-MB-231 cells assessed as downregulation of cyclin A expression at 5 to 15 uM after 72 hrs by Western blot analysis; format: functional, cell-based; in short: as §3
MDA-MB-231 [15] = assay: Induction of apoptosis in human MDA-MB-231 cells assessed as up-regulation cleaved caspase3 expression at 5 to 15 uM after 72 hrs by Western blot analysis; format: functional, cell-based; in short: as §3
MDA-MB-231 [16] = assay: Induction of apoptosis in human MDA-MB-231 cells assessed as up-regulation of PARP expression at 5 to 15 uM after 72 hrs by Western blot analysis; format: functional, cell-based; in short: as §3
MDA-MB-231 [17] = assay: Induction of DNA damage in human MDA-MB-231 cells assessed as increase in olive tail moment at 10 to 20 uM by comet assay; format: functional, cell-based
In short: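 Neutral comet assay on cells treated with 0, 10 or 20 μM for 24 h. DNA stained with SYBR Green I and imaged by fluorescence microscopy. Olive tail moment measured on 50 randomly selected cells per slide.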

MDA-MB-231 [18] = assay: Induction of DNA damage in human MDA-MB-231 cells assessed as up-regulation of p53 expression at 2 to 15 uM by Western blot analysis; format: functional, cell-based
MDA-MB-231 [19] = assay: Induction of DNA damage in human MDA-MB-231 cells assessed as down-regulation of AKT expression at 2 to 15 uM by Western blot analysis; format: functional, cell-based
MDA-MB-231 [20] = assay: Induction of morphological changes in human MDA-MB-231 cells assessed as roughening of cell membrane surface with large and numerous particles at 5 to 20 uM after 72 hrs; format: functional, cell-based
MDA-MB-231 [21] = assay: Induction of morphological changes in human MDA-MB-231 cells assessed as unevening of cell membrane surface with large and numerous particles at 5 to 20 uM after 72 hrs; format: functional, cell-based
MDA-MB-231 [22] = assay: Cell cycle arrest in human MDA-MB-231 cells assessed as accumulation at G1 phase at 5 uM after 24 hrs by propidium iodide staining based flow cytometry (reference value: 49.40%)
MDA-MB-231 [23] = assay: Antimetastasis activity in human MDA-MB-231 cells assessed reduction in stress fibers by measuring F-actin protein expression at 5 to 10 uM after 24 hrs by immunofluorescence based assay

pIC50 (MDA-MB-231 [1]; MDA-MB-231, 72 h): 4.88
pIC50 (HepG2): 4.67
pIC50 (HeLa): 4.40
pIC50 (A549): 5.16
SMILES: Cc1coc2c3ccc4c(c3c3[nH]c(-c5ccc(O)cc5)nc3c12)CCCC4(C)C
Activity (MDA-MB-231 [1]): Dose-dependent effect
pIC50 (L02): 4.31
Activity (MDA-MB-231 [2]): <50%
Activity (MDA-MB-231 [3]): Active
Activity (MDA-MB-231 [4]): Active
Activity (MDA-MB-231 [5]): Active
Activity (MDA-MB-231 [6]): Active
Activity (MDA-MB-231 [7]): 46.41%
Activity (MDA-MB-231 [8]): 35.37%
Activity (MDA-MB-231 [9]): 2.22%
Activity (MDA-MB-231 [10]): 3.87%
Activity (MDA-MB-231 [11]): 6.73%
Activity (MDA-MB-231 [12]): 2.73%
Activity (MDA-MB-231 [13]): Active
Activity (MDA-MB-231 [14]): Active
Activity (MDA-MB-231 [15]): Active
Activity (MDA-MB-231 [16]): Active
Activity (MDA-MB-231 [17]): Active
Activity (MDA-MB-231 [18]): Active
Activity (MDA-MB-231 [19]): Active
Activity (MDA-MB-231 [20]): Active
Activity (MDA-MB-231 [21]): Active
Activity (MDA-MB-231 [22]): 42.38%
Activity (MDA-MB-231 [23]): Active
